Experimental data reported in ChEMBL document CHEMBL1124257, “An examination of O-2-isocephems as orally absorbable antibiotics” (J Med Chem, 1988).
≈ marks a conversion by molar mass, not a printed value.

Legend:
Streptococcus pneumoniae [1] = experiment: Protective dose (PD50) against Streptococcus pneumoniae infected mice; type: functional; settings: for ED50: Streptococcus pneumoniae, read-out: PD50
Summary of the method: (§1)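 Male Swiss-Webster mice (20 ± 2 g) were challenged intraperitoneally with enough bacteria to kill untreated controls within 72 h. Drug was given orally by gavage twice: at 0 and 2 h after E. coli challenge, or at 1 and 3.5 h after S. pneumoniae challenge. PD50 is the dose in mg/kg per dose that protects 50% of animals.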

Staphylococcus aureus = experiment: Minimum inhibitory concentration (MIC) against Staphylococcus aureus by 2-fold microdilution technique.; type: functional
Summary of the method: (§2)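 For each organism, an overnight culture was grown in Mueller-Hinton broth at 37 °C. Twofold microtiter dilutions in Nutrient Broth covered 0.005–125 µg/mL. Each well received about 10^4 organisms, and plates were incubated 18 h at 37 °C. MIC was the lowest concentration giving no visible growth.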

Enterococcus faecalis = experiment: Minimum inhibitory concentration (MIC) against Streptococcus faecalis by 2-fold microdilution technique.; type: functional; summary of the method: as §2
Streptococcus pneumoniae [2] = experiment: Minimum inhibitory concentration (MIC) against Streptococcus pneumoniae by 2-fold microdilution technique; type: functional; summary of the method: as §2
Streptococcus pyogenes = experiment: Minimum inhibitory concentration (MIC) against Streptococcus pyogenes by 2-fold microdilution technique; type: functional; summary of the method: as §2
Proteus mirabilis = experiment: Minimum inhibitory concentration (MIC) against Proteus mirabilis by 2-fold microdilution technique.; type: functional; summary of the method: as §2
Escherichia coli [3] = experiment: Minimum inhibitory concentration (MIC) […] against Escherichia coli.; type: functional; summary of the method: as §2
Escherichia coli [4] = experiment: Minimum inhibitory concentration (MIC) against Escherichia coli by 2-fold microdilution technique.; type: functional; summary of the method: as §2
Klebsiella pneumoniae = experiment: Minimum inhibitory concentration (MIC) against Klebsiella pneumoniae by 2-fold microdilution technique.; type: functional; summary of the method: as §2
Haemophilus influenzae = experiment: Minimum inhibitory concentration (MIC) against Haemophilus influenzae by 2-fold microdilution technique.; type: functional; summary of the method: as §2
Streptococcus pneumoniae [5] = experiment: Minimum inhibitory concentration (MIC) […] against Streptococcus pneumoniae.; type: functional; summary of the method: as §2
Escherichia coli [6] = experiment: Protective dose (PD50) against Escherichia coli infected mice; type: functional; settings: read-out: PD50; summary of the method: as §1
[7] = (§3) Cmax was measured in mice after an oral dose of 50 mg/kg.; type: ADME, organism-based; parameters: dose 50 mg/kg, route oral; settings: mouse, in vivo
Summary of the method: (§4)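 Male Swiss-Webster mice (20 ± 2 g) were given a single 50 mg/kg oral dose by gavage. Blood concentrations and urine levels were measured by microbiological assay, and urinary recovery was taken over 0–6 h.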

Mus musculus [8] = experiment: Area under curve(AUC) was measured in mice after oral administration.; type: ADME, organism-based; parameters: concentration or dose not given beside the values; unit not given here; settings: in vivo; summary of the method: as §4
Mus musculus [9] = species: Mus musculus; experiment: Percentage of dose recovered after 0-6 hr in the urine of mice was measured.; type: ADME, organism-based; settings: in vivo; summary of the method: as §4
[10] = Half life was measured.; type: ADME; summary of the method: as §4
Mus musculus [11] = experiment: as §3; type: ADME, organism-based; parameters: dose 50 mg/kg, route oral; settings: in vivo; summary of the method: as §4
Mus musculus [12] = experiment: Area under curve(AUC) was measured in mice after oral administration (50 mg/kg); type: ADME, organism-based; settings: in vivo; summary of the method: as §4
[13] = Staphylococcus aureus, read-out: MIC
[14] = Enterococcus faecalis, read-out: MIC
[15] = Streptococcus pneumoniae, read-out: MIC
[16] = Streptococcus pyogenes, read-out: MIC
[17] = Proteus mirabilis, read-out: MIC
[18] = Escherichia coli, read-out: MIC
[19] = Klebsiella pneumoniae, read-out: MIC
[20] = Haemophilus influenzae, read-out: MIC

| Compound | ED50 (Streptococcus pneumoniae [1]) [mg/kg] | MIC (Staphylococcus aureus; [13]) [µg/mL] | MIC (Enterococcus faecalis; [14]) [µg/mL] | MIC (Streptococcus pneumoniae [2]; [15]) [µg/mL] | MIC (Streptococcus pyogenes; [16]) [µg/mL] | MIC (Proteus mirabilis; [17]) [µg/mL] | MIC (Escherichia coli [3]; [18]) [µg/mL] | MIC (Escherichia coli [4]; [18]) [µg/mL] | MIC (Klebsiella pneumoniae; [19]) [µg/mL] | MIC (Haemophilus influenzae; [20]) [µg/mL] | MIC (Streptococcus pneumoniae [5]; [15]) [µg/mL] | ED50 (Escherichia coli [6]) [mg/kg] | Cmax [7] [ng/mL] | AUC (Mus musculus [8]) | Urinary recovery (% of dose, 0-6 h) (Mus musculus [9]) [%] | half-life [10] [min] | also measured |
| --- | --- | --- | --- | --- | --- | --- | --- | --- | --- | --- | --- | --- | --- | --- | --- | --- | --- |
| CC1=C(C(=O)O)N2C(=O)[C@@H](NC(=O)[C@H](N)c3ccc(O)cc3)[C@H]2CO1 | 2.1 | 1 (≈ 2.88 µM) | 16 (≈ 46.1 µM) | 0.13 (≈ 0.374 µM) | 0.13 (≈ 0.374 µM) | 4 (≈ 11.5 µM) | 8 (≈ 23 µM) | 8 (≈ 23 µM) | 8 (≈ 23 µM) | 8 (≈ 23 µM) | 0.13 (≈ 0.374 µM) | 11 | – | – | – | – | – |
| C/C=C/C1=C(C(=O)O)N2C(=O)[C@@H](NC(=O)[C@H](N)c3ccc(O)cc3)[C@H]2CO1 (relative stereo) | 1.8 | 0.25 (≈ 0.67 µM) | 1 (≈ 2.68 µM) | 0.03 (≈ 0.0804 µM) | 0.016 (≈ 0.0429 µM) | 0.5 (≈ 1.34 µM) | 2 (≈ 5.36 µM) | 2 (≈ 5.36 µM) | 8 (≈ 21.4 µM) | 2 (≈ 5.36 µM) | 0.03 (≈ 0.0804 µM) | > 50 | 11000 | 30 | 5 | 110 | – |
| N[C@@H](C(=O)N[C@@H]1C(=O)N2C(C(=O)O)=COC[C@H]12)c1ccc(O)cc1 | 33 | 1 (≈ 3 µM) | 32 (≈ 96 µM) | 1 (≈ 3 µM) | 0.25 (≈ 0.75 µM) | 4 (≈ 12 µM) | 4 (≈ 12 µM) | 4 (≈ 12 µM) | 8 (≈ 24 µM) | 2 (≈ 6 µM) | 1 (≈ 3 µM) | 6.2 | – | – | – | – | – |
| C/C=C/C1=C(C(=O)O)N2C(=O)[C@@H](NC(=O)[C@H](N)c3ccc(O)cc3)[C@H]2SC1.O (relative stereo; 56) [CEFPROZIL, (E)-] | 0.4 | 0.13 | 2 | 0.03 | 0.016 | – | – | – | – | 2 | – | 1.2 | 46000 | 42 | 85 | 29 | MIC (Proteus mirabilis): 0.25 µg/mL; MIC (Escherichia coli [3]): 2 µg/mL; MIC (Escherichia coli [4]): 1 µg/mL; MIC (Klebsiella pneumoniae): 2 µg/mL; MIC (Streptococcus pneumoniae [5]): 0.016 µg/mL |
| CCCC1=C(C(=O)O)N2C(=O)[C@@H](NC(=O)[C@H](N)c3ccc(O)cc3)[C@H]2CO1 | – | 0.06 (≈ 0.16 µM) | 0.03 (≈ 0.0799 µM) | 0.008 (≈ 0.0213 µM) | 0.004 (≈ 0.0107 µM) | 4 (≈ 10.7 µM) | – | 2 (≈ 5.33 µM) | 16 (≈ 42.6 µM) | – | – | – | – | – | – | – | – |
| C=CC1=C(C(=O)O)N2C(=O)[C@@H](NC(=O)[C@H](N)c3ccc(O)cc3)[C@H]2SC1 | – | 0.25 (≈ 0.666 µM) | 2 (≈ 5.33 µM) | 0.03 (≈ 0.0799 µM) | 0.03 (≈ 0.0799 µM) | 4 (≈ 10.7 µM) | – | 4 (≈ 10.7 µM) | 16 (≈ 42.6 µM) | – | – | – | 22000 | 21 | – | 29 | – |
| C=CCC1=C(C(=O)O)N2C(=O)[C@@H](NC(=O)[C@H](N)c3ccc(O)cc3)[C@H]2CO1 | 1 | 0.13 (≈ 0.348 µM) | 1 (≈ 2.68 µM) | 0.03 (≈ 0.0804 µM) | 0.008 (≈ 0.0214 µM) | 1 (≈ 2.68 µM) | 4 (≈ 10.7 µM) | 2 (≈ 5.36 µM) | 16 (≈ 42.9 µM) | 2 (≈ 5.36 µM) | 0.016 (≈ 0.0429 µM) | 9.2 | 31000 | 32 | 46 | 32 | – |
| C=CCC1=C(C(=O)O)N2C(=O)[C@@H](NC(=O)[C@H](N)c3ccc(O)cc3)[C@H]2SC1 | – | 0.13 (≈ 0.334 µM) | 18 (≈ 46.2 µM) | 0.03 (≈ 0.077 µM) | 0.016 (≈ 0.0411 µM) | 1 (≈ 2.57 µM) | – | 4 (≈ 10.3 µM) | 4 (≈ 10.3 µM) | 1 (≈ 2.57 µM) | – | – | 45000 | 41 | 79 | 34 | – |
| N[C@@H](C(=O)N[C@@H]1C(=O)N2C(C(=O)O)=C(/C=C/C(F)(F)F)OC[C@H]12)c1ccc(O)cc1 | > 12.5 | 0.5 (≈ 1.17 µM) | 0.13 (≈ 0.304 µM) | 0.016 (≈ 0.0374 µM) | 0.008 (≈ 0.0187 µM) | 16 (≈ 37.4 µM) | 4 (≈ 9.36 µM) | 4 (≈ 9.36 µM) | 16 (≈ 37.4 µM) | 2 (≈ 4.68 µM) | 0.016 (≈ 0.0374 µM) | > 50 | – | – | – | – | – |
| C/C=C/C1=C(C(=O)O)N2C(=O)[C@@H](NC(=O)[C@H](N)c3ccc(O)cc3)[C@H]2SC1.O (relative stereo; 57) [CEFPROZIL, (E)-] | – | – | – | – | – | – | – | – | – | – | – | – | – | 45 | 65 | – | PD50 (Streptococcus pneumoniae [1]): 0.5 mg/kg; MIC (Staphylococcus aureus): 0.25 µg/mL; MIC (Enterococcus faecalis): 4 µg/mL; MIC (Streptococcus pneumoniae [2]): 0.06 µg/mL; MIC (Streptococcus pyogenes): 0.03 µg/mL; MIC (Proteus mirabilis): 1 µg/mL; Cmax (Mus musculus [11]): 35000 ng/mL; MIC (Escherichia coli [3]): 8 µg/mL; MIC (Escherichia coli [4]): 8 µg/mL; MIC (Klebsiella pneumoniae): 8 µg/mL; MIC (Haemophilus influenzae): 4 µg/mL; T1/2 [10]: 47 min; MIC (Streptococcus pneumoniae [5]): 0.06 µg/mL |
| N[C@@H](C(=O)N[C@@H]1C(=O)N2C(C(=O)O)=C(Cl)CS[C@H]12)c1ccccc1.O [CEFACLOR] | – | 0.25 | 16 | 0.5 | 0.25 | 0.25 | – | 1 | 1 | 1 | – | – | – | – | – | – | – |
| CC1=C(C(=O)O)N2C(=O)[C@@H](NC(=O)[C@H](N)c3ccccc3)[C@H]2SC1 [CEPHALEXIN ANHYDROUS] | – | 0.5 (≈ 1.44 µM) | 32 (≈ 92.1 µM) | 0.5 (≈ 1.44 µM) | 0.5 (≈ 1.44 µM) | 4 (≈ 11.5 µM) | – | 8 (≈ 23 µM) | 16 (≈ 46.1 µM) | 4 (≈ 11.5 µM) | – | – | – | – | – | – | – |
| C=CC1=C(C(=O)O)N2C(=O)[C@@H](NC(=O)[C@H](N)c3ccc(O)cc3)[C@H]2CO1 | 0.8 | 0.13 (≈ 0.362 µM) | 0.5 (≈ 1.39 µM) | 0.03 (≈ 0.0835 µM) | 0.016 (≈ 0.0445 µM) | 0.5 (≈ 1.39 µM) | 2 (≈ 5.57 µM) | 2 (≈ 5.57 µM) | 8 (≈ 22.3 µM) | 1 (≈ 2.78 µM) | 0.03 (≈ 0.0835 µM) | 2.1 | 26000 | – | 73 | 39 | AUC (Mus musculus [12]): 30 µg/mL |
| C/C=C\C1=C(C(=O)O)N2C(=O)[C@@H](NC(=O)[C@H](N)c3ccc(O)cc3)[C@H]2CO1 (relative stereo) | 0.3 | 0.25 (≈ 0.67 µM) | 1 (≈ 2.68 µM) | 0.03 (≈ 0.0804 µM) | 0.016 (≈ 0.0429 µM) | 1 (≈ 2.68 µM) | 2 (≈ 5.36 µM) | 2 (≈ 5.36 µM) | 16 (≈ 42.9 µM) | 2 (≈ 5.36 µM) | 0.03 (≈ 0.0804 µM) | 19 | 15000 | 23 | 25 | 52 | – |
| N[C@@H](C(=O)N[C@@H]1C(=O)N2C(C(=O)O)=C(C3CC3)OC[C@H]12)c1ccc(O)cc1 | 3.6 | 0.25 (≈ 0.67 µM) | 1 (≈ 2.68 µM) | 0.03 (≈ 0.0804 µM) | 0.016 (≈ 0.0429 µM) | 2 (≈ 5.36 µM) | 4 (≈ 10.7 µM) | 4 (≈ 10.7 µM) | 16 (≈ 42.9 µM) | 8 (≈ 21.4 µM) | 0.03 (≈ 0.0804 µM) | > 50 | – | – | – | – | – |
| N[C@@H](C(=O)N[C@@H]1C(=O)N2C(C(=O)O)=C(/C=C\C(F)(F)F)OC[C@H]12)c1ccc(O)cc1 (relative stereo) | 2.7 | 0.5 (≈ 1.17 µM) | 0.06 (≈ 0.14 µM) | 0.016 (≈ 0.0374 µM) | 0.008 (≈ 0.0187 µM) | 16 (≈ 37.4 µM) | 2 (≈ 4.68 µM) | 2 (≈ 4.68 µM) | 32 (≈ 74.9 µM) | 2 (≈ 4.68 µM) | 0.016 (≈ 0.0374 µM) | > 50 | – | – | – | – | – |
